Measured values: ChEMBL document CHEMBL1153775, “Synthesis, structure elucidation and antitumour activity of N-substituted amides of 3-(3-ethylthio-1,2,4-triazol-5-yl)propenoic acid” (Eur J Med Chem, 2009)

Tests used:
A549 [1] = experiment: Cytotoxicity against human A549 cells assessed as growth inhibition at 0.14 mM after 72 hrs by spectrophotometer using BrdU labeling; type: functional; conditions: A549, 72 h, read-out: GI
[2] = Cytotoxicity against human HSF cells assessed as growth inhibition at 0.03 mM after 48 hrs by spectrophotometer using BrdU labeling; type: cell-based; conditions: read-out: GI
[3] = Cytotoxicity against human HSF cells assessed as growth inhibition at 0.03 mM after 24 hrs by spectrophotometer using BrdU labeling; type: cell-based; conditions: read-out: GI
T47D [4] = experiment: Cytotoxicity against human T47D cells assessed as growth inhibition at 0.14 mM after 24 hrs by spectrophotometer using BrdU labeling; type: functional; conditions: read-out: GI
A549 [5] = experiment: Cytotoxicity against human A549 cells assessed as growth inhibition at 0.14 mM after 24 hrs by spectrophotometer using BrdU labeling; type: functional; conditions: A549, 24 h, read-out: GI
A549 [6] = experiment: Cytotoxicity against human A549 cells assessed as growth inhibition at 0.28 mM after 24 hrs by spectrophotometer using BrdU labeling; type: functional; conditions: A549, 24 h, read-out: GI
T47D [7] = experiment: Cytotoxicity against human T47D cells assessed as growth inhibition at 0.28 mM after 72 hrs by spectrophotometer using BrdU labeling; type: functional; conditions: read-out: GI
Outline: (§1)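 Human breast carcinoma T47D cells were plated at 10⁴ cells per mL on microtiter plates. Each compound was added at three doses, given as mM equivalents of three mass concentrations. Plates were incubated for 24, 48 or 72 h. The read-out was percent growth inhibition (GI).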

[8] = Cytotoxicity against human HSF cells assessed as growth inhibition at 0.14 mM after 24 hrs by spectrophotometer using BrdU labeling; type: cell-based; conditions: read-out: GI
[9] = Cytotoxicity against human HSF cells assessed as growth inhibition at 0.03 mM after 72 hrs by spectrophotometer using BrdU labeling; type: cell-based; conditions: read-out: GI
A549 [10] = experiment: Cytotoxicity against human A549 cells assessed as growth inhibition at 0.03 mM after 48 hrs by spectrophotometer using BrdU labeling; type: functional; conditions: A549, 48 h, read-out: GI
T47D [11] = experiment: Cytotoxicity against human T47D cells assessed as growth inhibition at 0.03 mM after 48 hrs by spectrophotometer using BrdU labeling; type: functional; conditions: read-out: GI
A549 [12] = experiment: Cytotoxicity against human A549 cells assessed as growth inhibition at 0.03 mM after 24 hrs by spectrophotometer using BrdU labeling; type: functional; conditions: A549, 24 h, read-out: GI
[13] = Cytotoxicity against human HSF cells assessed as growth inhibition at 0.28 mM after 24 hrs by spectrophotometer using BrdU labeling; type: cell-based; conditions: read-out: GI
T47D [14] = experiment: Cytotoxicity against human T47D cells assessed as growth inhibition at 0.28 mM after 48 hrs by spectrophotometer using BrdU labeling; type: functional; conditions: read-out: GI; outline: as §1
T47D [15] = experiment: Cytotoxicity against human T47D cells assessed as growth inhibition at 0.03 mM after 72 hrs by spectrophotometer using BrdU labeling; type: functional; conditions: read-out: GI
[16] = Cytotoxicity against human HSF cells assessed as growth inhibition at 0.14 mM after 48 hrs by spectrophotometer using BrdU labeling; type: cell-based; conditions: read-out: GI
[17] = Cytotoxicity against human HSF cells assessed as growth inhibition at 0.28 mM after 72 hrs by spectrophotometer using BrdU labeling; type: cell-based; conditions: read-out: GI
A549 [18] = experiment: Cytotoxicity against human A549 cells assessed as growth inhibition at 0.28 mM after 48 hrs by spectrophotometer using BrdU labeling; type: functional; conditions: A549, 48 h, read-out: GI
A549 [19] = experiment: Cytotoxicity against human A549 cells assessed as growth inhibition at 0.28 mM after 72 hrs by spectrophotometer using BrdU labeling; type: functional; conditions: A549, 72 h, read-out: GI
A549 [20] = experiment: Cytotoxicity against human A549 cells assessed as growth inhibition at 0.03 mM after 72 hrs by spectrophotometer using BrdU labeling; type: functional; conditions: A549, 72 h, read-out: GI
T47D [21] = experiment: Cytotoxicity against human T47D cells assessed as growth inhibition at 0.14 mM after 48 hrs by spectrophotometer using BrdU labeling; type: functional; conditions: read-out: GI
[22] = Cytotoxicity against human HSF cells assessed as growth inhibition at 0.14 mM after 72 hrs by spectrophotometer using BrdU labeling; type: cell-based; conditions: read-out: GI
A549 [23] = experiment: Cytotoxicity against human A549 cells assessed as growth inhibition at 0.14 mM after 48 hrs by spectrophotometer using BrdU labeling; type: functional; conditions: A549, 48 h, read-out: GI
T47D [24] = experiment: Cytotoxicity against human T47D cells assessed as growth inhibition at 0.14 mM after 72 hrs by spectrophotometer using BrdU labeling; type: functional; conditions: read-out: GI
T47D [25] = experiment: Cytotoxicity against human T47D cells assessed as growth inhibition at 0.03 mM after 24 hrs by spectrophotometer using BrdU labeling; type: functional; conditions: read-out: GI
T47D [26] = experiment: Cytotoxicity against human T47D cells assessed as growth inhibition at 0.28 mM after 24 hrs by spectrophotometer using BrdU labeling; type: functional; conditions: read-out: GI; outline: as §1
[27] = Cytotoxicity against human HSF cells assessed as growth inhibition at 0.28 mM after 48 hrs by spectrophotometer using BrdU labeling; type: cell-based; conditions: read-out: GI
T47D [28] = experiment: Cytotoxicity against human T47D cells assessed as growth inhibition at 0.32 mM after 48 hrs by spectrophotometer using BrdU labeling; type: functional; conditions: read-out: GI; outline: as §1
T47D [29] = experiment: Cytotoxicity against human T47D cells assessed as growth inhibition at 0.16 mM after 48 hrs by spectrophotometer using BrdU labeling; type: functional; conditions: read-out: GI
T47D [30] = experiment: Cytotoxicity against human T47D cells assessed as growth inhibition at 0.32 mM after 24 hrs by spectrophotometer using BrdU labeling; type: functional; conditions: read-out: GI; outline: as §1
[31] = Cytotoxicity against human HSF cells assessed as growth inhibition at 0.32 mM after 72 hrs by spectrophotometer using BrdU labeling; type: cell-based; conditions: read-out: GI
A549 [32] = experiment: Cytotoxicity against human A549 cells assessed as growth inhibition at 0.32 mM after 72 hrs by spectrophotometer using BrdU labeling; type: functional; conditions: A549, 72 h, read-out: GI
A549 [33] = experiment: Cytotoxicity against human A549 cells assessed as growth inhibition at 0.16 mM after 48 hrs by spectrophotometer using BrdU labeling; type: functional; conditions: A549, 48 h, read-out: GI
[34] = Cytotoxicity against human HSF cells assessed as growth inhibition at 0.16 mM after 48 hrs by spectrophotometer using BrdU labeling; type: cell-based; conditions: read-out: GI
T47D [35] = experiment: Cytotoxicity against human T47D cells assessed as growth inhibition at 0.16 mM after 72 hrs by spectrophotometer using BrdU labeling; type: functional; conditions: read-out: GI; outline: as §1
[36] = Cytotoxicity against human HSF cells assessed as growth inhibition at 0.32 mM after 24 hrs by spectrophotometer using BrdU labeling; type: cell-based; conditions: read-out: GI
[37] = Cytotoxicity against human HSF cells assessed as growth inhibition at 0.16 mM after 24 hrs by spectrophotometer using BrdU labeling; type: cell-based; conditions: read-out: GI
[38] = Cytotoxicity against human HSF cells assessed as growth inhibition at 0.32 mM after 48 hrs by spectrophotometer using BrdU labeling; type: cell-based; conditions: read-out: GI
A549 [39] = experiment: Cytotoxicity against human A549 cells assessed as growth inhibition at 0.16 mM after 24 hrs by spectrophotometer using BrdU labeling; type: functional; conditions: A549, 24 h, read-out: GI
A549 [40] = experiment: Cytotoxicity against human A549 cells assessed as growth inhibition at 0.32 mM after 24 hrs by spectrophotometer using BrdU labeling; type: functional; conditions: A549, 24 h, read-out: GI
A549 [41] = experiment: Cytotoxicity against human A549 cells assessed as growth inhibition at 0.16 mM after 72 hrs by spectrophotometer using BrdU labeling; type: functional; conditions: A549, 72 h, read-out: GI
T47D [42] = experiment: Cytotoxicity against human T47D cells assessed as growth inhibition at 0.32 mM after 72 hrs by spectrophotometer using BrdU labeling; type: functional; conditions: read-out: GI; outline: as §1
T47D [43] = experiment: Cytotoxicity against human T47D cells assessed as growth inhibition at 0.16 mM after 24 hrs by spectrophotometer using BrdU labeling; type: functional; conditions: read-out: GI
A549 [44] = experiment: Cytotoxicity against human A549 cells assessed as growth inhibition at 0.32 mM after 48 hrs by spectrophotometer using BrdU labeling; type: functional; conditions: A549, 48 h, read-out: GI
[45] = Cytotoxicity against human HSF cells assessed as growth inhibition at 0.16 mM after 72 hrs by spectrophotometer using BrdU labeling; type: cell-based; conditions: read-out: GI

CCSc1n[nH]c(/C=C\C(=O)Nc2ccc(Br)cc2)n1
inhibition of growth at 140 µM (A549 [1]): 50% | inhibition at 48 h, 30 µM [2]: 0% | inhibition at 24 h, 30 µM [3]: 0% | inhibition of growth at 140 µM (T47D [4]): 5% | inhibition of growth at 140 µM (A549 [5]): 50% | inhibition of growth at 280 µM (A549 [6]): 50% | inhibition of growth at 280 µM (T47D [7]): 25% | inhibition at 24 h, 140 µM [8]: 75% | inhibition at 72 h, 30 µM [9]: 0% | inhibition of growth at 30 µM (A549 [10]): 25% | inhibition of growth at 30 µM (T47D [11]): 0% | inhibition of growth at 30 µM (A549 [12]): 25% | inhibition at 24 h, 280 µM [13]: 75% | inhibition of growth at 280 µM (T47D [14]): 20% | inhibition of growth at 30 µM (T47D [15]): 0% | inhibition at 48 h, 140 µM [16]: 75% | inhibition at 72 h, 280 µM [17]: 50% | inhibition of growth at 280 µM (A549 [18]): 50% | inhibition of growth at 280 µM (A549 [19]): 75% | inhibition of growth at 30 µM (A549 [20]): 0% | inhibition of growth at 140 µM (T47D [21]): 10% | inhibition at 72 h, 140 µM [22]: 75% | inhibition of growth at 140 µM (A549 [23]): 50% | inhibition of growth at 140 µM (T47D [24]): 25% | inhibition of growth at 30 µM (T47D [25]): 0% | inhibition of growth at 280 µM (T47D [26]): 5% | inhibition at 48 h, 280 µM [27]: 75%

CCSc1n[nH]c(/C=C\C(=O)Nc2ccccc2Cl)n1
inhibition of growth at 320 µM (T47D [28]): 10% | inhibition of growth at 160 µM (T47D [29]): 10% | inhibition at 48 h, 30 µM [2]: 0% | inhibition of growth at 320 µM (T47D [30]): 0% | inhibition at 24 h, 30 µM [3]: 0% | inhibition at 72 h, 320 µM [31]: 75% | inhibition of growth at 320 µM (A549 [32]): 75% | inhibition of growth at 160 µM (A549 [33]): 50% | inhibition at 48 h, 160 µM [34]: 0% | inhibition of growth at 160 µM (T47D [35]): 50% | inhibition at 24 h, 320 µM [36]: 25% | inhibition at 24 h, 160 µM [37]: 0% | inhibition at 48 h, 320 µM [38]: 50% | inhibition of growth at 160 µM (A549 [39]): 50% | inhibition of growth at 320 µM (A549 [40]): 50% | inhibition at 72 h, 30 µM [9]: 5% | inhibition of growth at 160 µM (A549 [41]): 50% | inhibition of growth at 30 µM (A549 [10]): 25% | inhibition of growth at 320 µM (T47D [42]): 90% | inhibition of growth at 30 µM (T47D [11]): 0% | inhibition of growth at 30 µM (A549 [12]): 25% | inhibition of growth at 30 µM (T47D [15]): 5% | inhibition of growth at 160 µM (T47D [43]): 0% | inhibition of growth at 30 µM (A549 [20]): 25% | inhibition of growth at 320 µM (A549 [44]): 50% | inhibition at 72 h, 160 µM [45]: 0% | inhibition of growth at 30 µM (T47D [25]): 0%
